Structures are written as SMILES. Changes are numbered by the printed parent chain.

Assay [1] deals with T1, URAT1 K393H mutant (Homo sapiens, UniProt Q96S37, K393H).
T1 sequence (Q96S37 1-553 K393H): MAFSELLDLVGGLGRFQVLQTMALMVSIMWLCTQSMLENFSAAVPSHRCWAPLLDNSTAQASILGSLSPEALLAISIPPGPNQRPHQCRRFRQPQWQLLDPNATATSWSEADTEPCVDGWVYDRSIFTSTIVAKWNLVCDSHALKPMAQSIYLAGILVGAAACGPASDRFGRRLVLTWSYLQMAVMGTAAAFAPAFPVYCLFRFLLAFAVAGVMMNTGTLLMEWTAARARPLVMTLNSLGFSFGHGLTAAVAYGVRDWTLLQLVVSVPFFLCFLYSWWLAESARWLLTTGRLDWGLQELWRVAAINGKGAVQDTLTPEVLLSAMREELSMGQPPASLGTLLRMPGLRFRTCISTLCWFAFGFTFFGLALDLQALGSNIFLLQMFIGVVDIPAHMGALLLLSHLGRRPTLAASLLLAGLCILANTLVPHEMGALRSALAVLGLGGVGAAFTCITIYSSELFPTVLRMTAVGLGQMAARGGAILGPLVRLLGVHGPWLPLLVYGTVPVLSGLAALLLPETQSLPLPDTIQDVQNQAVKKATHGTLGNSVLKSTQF
The assay is described as follows: 14C-uric acid binding assay with membrane protein. The conditions noted are these: 2.5 μg membrane protein, 25 μM 14C-uric acid, 30 min.

Assay [2] addresses T1, URAT1 K393H mutant. The assay is described as follows: Competitive inhibition test of unlabeled uric acid on 14C-uric acid uptake. In kind it is cell-based.
Another assay addresses T2, URAT1 K393R mutant (Homo sapiens, UniProt Q96S37, K393R).
T2 sequence (Q96S37 1-553 K393R): T1 sequence (Q96S37 1-553 K393H) with H393R
The assay is described as follows: 14C-uric acid binding assay with membrane protein. The conditions noted are these: 2.5 μg membrane protein, 25 μM 14C-uric acid, 30 min.

Assay [3] deals with T3, URAT1 K393D mutant (Homo sapiens, UniProt Q96S37, K393D).
T3 sequence (Q96S37 1-553 K393D): T1 sequence (Q96S37 1-553 K393H) with H393D
The assay is described as follows: 14C-uric acid binding assay with membrane protein. The conditions noted are these: 2.5 μg membrane protein, 25 μM 14C-uric acid, 30 min. The gist of the method:
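Membranes came from HEK293 cells transiently transfected (Lipofectamine 3000) with sequence-confirmed site-directed K393 mutant hURAT1 plasmids; control membranes came from cells transfected with pECFP empty vector. Cells were harvested in ice-cold 25 mM HEPES pH 7.3 with 125 mM sodium gluconate, and membranes were extracted with a kit. Protein was incubated at room temperature, then rapid-filtered, washed with ice-cold DPBS, dissolved in 0.1 M NaOH and scintillation-counted. n = 3, mean ± SD.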

In assay [4] the target is T3, URAT1 K393D mutant. The assay is described as follows: 14C-uric acid uptake assay in transfected HEK293 cells. The class given is cell-based. Conditions: K393D, HEK293 cells.
Assay [5] concerns the target T1, URAT1 K393H mutant. Described as above. In kind it is cell-based. Conditions: K393H, HEK293 cells.

Consider `O=c1[nH]c(=O)c2[nH]c(=O)[nH]c2[nH]1` [uric acid], for which the “14C-uric acid binding capacity compared with WT” value at URAT1 K393H mutant [1] and at URAT1 K393R mutant was “similar” in each case. Moreover, the half-inhibitory concentration (IC50) on URAT1 K393H mutant [2] came to 121 ± 5.98 µM. Besides, the “14C-uric acid binding compared with WT” value at URAT1 K393D mutant [3] is “significant loss”. Also, the “14C-urate transport capacity lost compared with WT” value at URAT1 K393D mutant [4] is recorded as 70–80%. The “14C-uric acid transport capacity compared with WT” value on URAT1 K393H mutant [5] was “slightly reduced”.

These data come from paper PMC9521027 (ACS Omega, 2022).
